# Screening results from PubChem BioAssay.
# Sampled rows, rich in hits. Any-hit rate of the full collection: about 3.5%.
# MrgX1 allo act: human MrgX1 positive allosteric modulation, primary screen; B-score at 10 µM; 310,000 compounds, 0.63% hits; Q96LB2; MrgX1-HEK293, Fluo-4 calcium flux, FDSS; hits give high values;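 active = plate-corrected calcium response at least 3 library SD above typical, normal starting fluorescence, not activating the receptor alone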;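 note: compound read alongside a low EC10 to EC30 dose of BAM8-22 agonist; peak minus trough fluorescence over baseline measured at the second addition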
# Target sequence (Q96LB2 whole entry, looked up): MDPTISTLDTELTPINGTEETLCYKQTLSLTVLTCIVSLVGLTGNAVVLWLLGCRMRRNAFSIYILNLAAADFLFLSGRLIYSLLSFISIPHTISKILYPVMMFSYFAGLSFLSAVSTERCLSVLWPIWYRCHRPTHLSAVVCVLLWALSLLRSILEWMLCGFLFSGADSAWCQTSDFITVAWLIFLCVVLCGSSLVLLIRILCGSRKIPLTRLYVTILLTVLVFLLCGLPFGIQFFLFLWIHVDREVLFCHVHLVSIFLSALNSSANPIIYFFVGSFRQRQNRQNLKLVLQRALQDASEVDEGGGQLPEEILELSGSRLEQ
# MrgX1 agonist: activates human MrgX1 receptor signaling; MrgX1-HEK293 cells, Fluo-4 calcium fluorescence, agonist mode; hits give high values; B-score at 10 µM; 310,000 compounds, 0.44% hits; AID 588627;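 active = calcium response B-score plate-corrected fluorescence ratio at least 3 library SD, with starting fluorescence B-score inside 5 SD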
#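 Material: HEK293 cells stably expressing human MrgX1 receptor | Quantity: 15,000 cells per well | Times: Cells plated overnight, dye loaded 0.5 h 37 °C, 0.5 h room temperature | Measured by: Kinetic Fluo-4 NW fluorescence of intracellular calcium | Control set: Positive and negative controls per plate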
# RGS4 block: human RGS4 inhibition; P49798; HEK293 M3R/RGS4 inducible, Fluo-4 calcium flux; hits give high values; triggered by carbachol at its EC20; B-score at 10 µM; 310,000 compounds, 0.45% hits; AID 463165;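 active = B-score, a plate-corrected calcium signal, over three deviations above library mean, with baseline fluorescence within five deviations of library mean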;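 note: RGS4 expression induced by doxycycline in cells with stable M3 receptor; B-score is computed from the integrated fluorescence ratio over baseline after carbachol; higher B-score means a larger calcium signal and so more RGS4 inhibition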
# Target sequence (P49798 whole entry, looked up): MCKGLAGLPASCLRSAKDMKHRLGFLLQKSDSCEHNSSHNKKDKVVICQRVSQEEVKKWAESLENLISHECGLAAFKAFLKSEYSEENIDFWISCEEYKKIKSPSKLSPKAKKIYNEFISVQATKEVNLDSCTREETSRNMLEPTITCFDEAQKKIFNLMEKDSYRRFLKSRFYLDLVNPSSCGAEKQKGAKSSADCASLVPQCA
# MrgX1 antag: antagonists of human MrgX1 receptor; Q96LB2; MRGX1-HEK293 calcium flux, Fluo-4, BAM8-22 antagonism; hits give low values; B-score at 10 µM; 310,000 compounds, 1.3% hits; AID 588676;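 active = calcium-response B-score plate-corrected more than 3 library SD below zero, starting fluorescence within 5 deviations, no agonist response on first addition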;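 note: peak minus trough fluorescence over baseline after final BAM8-22 challenge near maximal dose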
# RGS4 act: potentiators or activators of RGS4; HEK293 M3R/inducible RGS4, carbachol calcium flux Fluo4; hits give low values; B-score at 10 µM; 310,000 compounds, 0.92% hits; AID 463111;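 active = B-score of the integrated calcium signal more than 4 SD below the library mean, with starting fluorescence not abnormally high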;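 note: negative B-score means reduced calcium response which marks RGS4 activation or potentiation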
#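 Detection: kinetic calcium fluorescence imaging with Fluo4-AM dye, 2 µM / Material: HEK293 cells with stable M3R and inducible RGS4 / Schedule: recording 10 s baseline at 1 Hz, 100 s post-agonist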
# MrgX1 ant reconf: confirmation of human MrgX1 receptor antagonists; shares compounds with MrgX1 antag; MrgX1-HEK293, BAM8-22 calcium flux, Fluo-4; hits give low values; remaining BAM8-22 calcium response % of control (hits give low values), % at 10 µM; 2,300 compounds, 19% hits; AID 602420;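 active = remaining agonist calcium response no higher than 100% minus 3 SD of agonist-only control wells, with starting fluorescence near control levels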;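 note: agonist BAM8-22 given at a near maximal EC90 to ECmax level; peak minus minimum fluorescence divided by baseline after agonist addition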
# HEK293 Ca flux: activity in parental HEK293 cells lacking MrgX1 | AID 624111 | shares compounds with MrgX1 antag | fluorescence ratio F(max-min)/F0 at 10 µM | Fluo-4 calcium fluorescence, FDSS | 4,000 compounds, 2% hits;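 active = duplicate-averaged calcium fluorescence ratio at least three times the standard deviation of buffer wells, a nonspecific response in parental cells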
# HEK293 Ca counter: MrgX1 allosteric activator counter-screen hit in parental HEK293 cells; 4,000 compounds, 0.4% hits; parental HEK293 calcium flux, Fluo-4 fluorescence ratio; hits give high values; shares compounds with MrgX1 antag; fluorescence ratio F(max-min)/F0 at 10 µM;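 active = calcium fluorescence ratio, averaged over duplicates, at least 3 SD of the buffer-well ratio, meaning a nonspecific response in receptor-free cells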;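 note: untransfected parental HEK293 lacking MrgX1 used as counterscreen for MrgX1 allosteric activators; fluorescence change taken during the second addition on a kinetic imager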
# HEK293 Ca cntr2: MrgX1 activator counter-screen hit in parental HEK293 cells; Fluo-4 calcium fluorescence (FDSS); hits give high values; 4,000 compounds, 8.7% hits; AID 624115; shares compounds with MrgX1 antag; fluorescence ratio F(max-min)/F0 at 10 µM;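 active = calcium fluorescence ratio at least three times the spread of buffer wells, meaning a non-specific response in parental cells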
# Starred values were filed as active, the others as inactive; i = inactive; x = not tested or not shown.
SMILES,MrgX1 allo act,MrgX1 agonist,RGS4 block,MrgX1 antag,RGS4 act,MrgX1 ant reconf,HEK293 Ca flux,HEK293 Ca counter,HEK293 Ca cntr2
Cn1c(=O)c(=O)n(C)c2cc(S(=O)(=O)NCCOc3ccccc3Cl)ccc21,i,i,i,i,i,x,x,x,x
O=C(c1ccc(Br)o1)N1CCN(C23CC4CC(CC(C4)C2)C3)CC1,i,i,i,-5.02*,i,i,i,i,i
Cc1ccc(OCC(=O)N/N=C2/SCC(=O)N2Cc2ccccc2)cc1,i,i,i,-21.3*,i,i,i,i,i
CC12C(=O)N(c3ccccn3)C(=O)C1C1C=CC2C1 (configuration not stated),i,i,i,-5.04*,i,i,i,i,i
O=C(Nc1cccnc1)C1CCN(S(=O)(=O)c2ccc(Cl)cc2)CC1,i,i,i,-7.89*,i,i,i,i,i
O=C(CN1c2ccccc2Sc2ccccc21)NNC(=O)Nc1cccc(Cl)c1,i,i,i,i,i,x,x,x,x
O=C(NCc1ccco1)C1CCCN1C(=O)Nc1ccccc1Cl (configuration not stated),i,i,i,-11.7*,i,i,i,i,i
Nc1ccc(Oc2ccc(F)cc2)nc1,i,i,i,i,i,x,x,x,x
COc1ccc(-n2cccc2/C=C2\C(=N)N3N=C(C(C)C)SC3=NC2=O)cc1,i,i,i,i,i,x,x,x,x
COCCn1nnnc1C(c1ccc(OC)cc1)N1CCN(c2ccccc2F)CC1 (configuration not stated),i,i,i,-5.71*,i,i,i,i,i
Cc1sc2ncnc(N3CCOCC3)c2c1C,i,i,i,i,i,x,x,x,x
C/C(=N\NC(=O)c1ccoc1C)c1cccc2ccccc12,i,i,i,i,i,x,x,x,x
O=C(NNC(=S)NC(=O)c1cccc([N+](=O)[O-])c1)c1ccc(O)cc1,i,i,i,i,i,x,x,x,x
COc1ccc(NC(=O)CCC(=O)N2CCCC2)c([N+](=O)[O-])c1,i,i,i,i,i,x,x,x,x
C=CCn1c(-c2ccc(S(=O)(=O)N3CCOCC3)cc2)csc1=Nc1ccccc1,i,i,i,-7.91*,i,i,i,i,i
COCCn1nnnc1C(c1ccc(C(F)(F)F)cc1)N1CCOCC1 (configuration not stated),i,i,i,-5.56*,i,i,i,i,i
Cc1cccc(NC(=O)C2CCCN(S(=O)(=O)c3ccc4[nH]c(=O)ccc4c3)C2)c1 (configuration not stated),i,i,i,-6.55*,i,i,i,i,i
Cc1cccc(NC(=O)C(=O)NCC2CCCN2S(=O)(=O)c2cccs2)c1C (configuration not stated),i,i,i,-5.48*,i,i,i,i,i
Cc1ccc(-c2nn(-c3ccccc3)cc2C=O)o1,i,i,i,i,i,x,x,x,x
CCOC(=O)C(CC(=O)Nc1nc(C(C)=O)c(C)s1)C(C)c1ccccc1 (configuration not stated),i,i,i,i,i,x,x,x,x
Cc1nc(=O)c(-c2ccccc2)c(C)n1-c1ccc(C(=O)O)cc1,i,i,i,-4.92*,i,i,i,i,i
O=C(NCC1CCCN(Cc2cccc(F)c2)C1)c1cccc2ccccc12 (configuration not stated),i,i,i,i,i,x,x,x,x
CN(C)CCCSc1nc2ccccc2s1,i,i,i,-7.11*,i,68.9%*,i,i,i
CC1CCCN(CCCNS(=O)(=O)c2ccc3c(c2)CCN3C(=O)C2CC2)C1 (configuration not stated),i,i,i,i,i,x,x,x,x
COc1cc(C(=O)OCC(=O)Nc2ccc(N3CCOCC3)cc2)ccc1OCC(C)C,i,i,i,i,i,x,x,x,x
SMILES,MrgX1 allo act,MrgX1 agonist,RGS4 block,MrgX1 antag,RGS4 act,MrgX1 ant reconf,HEK293 Ca flux,HEK293 Ca counter,HEK293 Ca cntr2
CC(C)(C)c1cccc(Oc2nn[nH]n2)c1,i,i,i,-6.86*,i,i,i,i,i
CCc1ccc(N2CC(C(=O)Nc3nccs3)CC2=O)cc1 (configuration not stated),i,i,i,-5*,i,i,i,i,i
Cc1cc(C)cc(NC(=O)C2CCN(S(=O)(=O)c3ccc4[nH]c(=O)ccc4c3)CC2)c1,i,i,i,-6.36*,i,i,i,i,i
c1ccc(CNc2nc3ccccc3n2CCN2CCOCC2)nc1,i,i,i,-4.66*,i,i,i,i,i
O=C(COc1ccccc1)OCC(=O)N1CCCc2ccccc21,i,i,i,-6.15*,i,i,i,i,i
CN(C)S(=O)(=O)c1ccc2c(c1)C(CC(=O)O)OC2=O (configuration not stated),i,i,i,-4.54*,i,i,i,i,i
CCOc1cc(/C=C(\C#N)C(=O)NCc2cccnc2)ccc1O,i,i,i,i,i,x,x,x,x
Cc1ccc(S(=O)(=O)N2CCN(C(=O)c3ccnn3C)CC2)cc1C,i,i,i,-5.68*,i,i,i,i,i
Cc1ccc(S(=O)(=O)/N=c2\sccn2C)cc1,i,i,i,i,i,x,x,x,x
O=c1[nH]c(Cc2ccccc2)nc2c1oc1ccccc12,i,i,i,i,i,x,x,x,x
CCc1ccc(N2CC(C(=O)Nc3cc(C)ccc3F)CC2=O)cc1 (configuration not stated),i,i,i,-6.86*,i,i,i,i,i
O=S(=O)(NC1c2cccc3cccc(c23)C1Sc1ncccn1)c1ccc(Cl)cc1 (configuration not stated),i,i,i,-4.72*,i,i,i,i,i
